Calls of active or inactive are those of the source. No cut-off for these calls is given here.
Tests used:
Adenosine receptor A2a [1] = molecular target: Adenosine receptor A2a (Homo sapiens, UniProt P29274); assay: Displacement of [3H]-ZM 241385 from human adenosine A2A receptor expressed in HEK293 cell membrane; assay type: cell membranes
Homo sapiens = species on record: Homo sapiens; assay: Selectivity ratio of Ki for human adenosine A1 receptor to Ki for human adenosine A2A receptor
Method in brief: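 Stably transfected Flp-In HEK293 membranes with human A1 or A2A receptors (1–2 µg protein) were preincubated 30 min at room temp with adenosine deaminase. They were then incubated 90 min with competitor and 1.0 nM [3H]-DPCPX (A1) or 2.0 nM [3H]-ZM241385 (A2A). Nonspecific binding used 1 µM DPCPX or CGS15943. Filtration and scintillation counting followed. […] Ratio is A1 Ki/A2A Ki.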

Adenosine receptor A1 = molecular target: T1, Adenosine receptor A1 (Homo sapiens, UniProt P30542); assay: Displacement of [3H]-DPCPX from human adenosine A1 receptor expressed in HEK293 cell membrane; assay type: cell membranes
T1 sequence (P30542 whole entry): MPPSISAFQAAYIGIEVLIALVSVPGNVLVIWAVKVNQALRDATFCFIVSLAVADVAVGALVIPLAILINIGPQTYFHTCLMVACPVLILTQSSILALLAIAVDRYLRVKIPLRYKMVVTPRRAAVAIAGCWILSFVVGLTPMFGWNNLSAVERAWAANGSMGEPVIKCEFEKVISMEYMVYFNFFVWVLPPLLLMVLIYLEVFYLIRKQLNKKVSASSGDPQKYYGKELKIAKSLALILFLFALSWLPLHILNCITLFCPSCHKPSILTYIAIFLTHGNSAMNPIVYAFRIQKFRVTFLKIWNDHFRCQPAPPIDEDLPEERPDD
Method in brief: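 Flp-In HEK293 cell line stably expressing the human receptor, crude membranes used at 1–2 µg protein. Pre-incubated 30 min at room temperature with 10 µg/mL adenosine deaminase. Then incubated 90 min with 1.0 nM [3H]-DPCPX and graded competitor in 50 mM Tris-HCl pH 7.4, 1 mM EDTA, 10 mM MgCl2. Nonspecific binding defined with 1 µM DPCPX. Separated by filtration on GF/C, counted by scintillation. Ki from IC50 via Cheng-Prusoff. Mean of at least two runs.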

Adenosine receptor A2a [2] = molecular target: Adenosine receptor A2a (Rattus norvegicus, UniProt P30543); assay: Displacement of [3H]-ZM 241385 from rat adenosine A2A receptor expressed in CHO cell membrane; assay type: cell membranes
[3] = molecular target: Voltage-gated inwardly rectifying potassium channel KCNH2 (Homo sapiens, UniProt Q12809); assay: Inhibition of human ERG potassium current expressed in HEK293 cells by patch-clamp technique
Cytochrome P450 3A4 = Cytochrome P450 3A4 (Homo sapiens, UniProt P08684); assay: Inhibition of CYP3A4; assay type: ADME
Cytochrome P450 2D6 = Cytochrome P450 2D6 (Homo sapiens, UniProt P10635); assay: Inhibition of CYP2D6; assay type: ADME
Rattus norvegicus = assay: Effect on haloperidol-induced catalepsy in Wistar rat at 30 mg/kg, po after 2 hrs; assay type: functional, organism-based; set-up: dose 30 mg/kg
Method in brief: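 Male Wistar rats, ∼220 g, habituated 1 week, 24 per experiment. Oral dose of 30 mg/kg in 5% cremophor/sterile water (5 mL/kg) 2 h before testing, haloperidol 1.5 mg/kg ip 1 h before. Bar test: forepaws placed on 8.0 cm bar, three 30 s trials 3 min apart. Descent latency averaged per rat and compared with vehicle, p < 0.05.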

[4] = Drug level in Wistar rat brain at 30 mg/kg, po after 2 hrs; assay type: ADME, organism-based; set-up: dose 30 mg/kg, route oral; conditions: read-out: Drug uptake
Method in brief: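 Male Wistar rats, ∼220 g. Oral dose of 30 mg/kg in 5% cremophor in sterile water (5 mL/kg), with haloperidol 1.5 mg/kg ip 1 h before the bar test. Brain collected 2 h after dosing. Half-brain homogenates centrifuged, supernatant analysed by LC-MS/MS (positive ESI, MRM). Quantified against brain-matrix calibration standards by internal-standard peak-area ratio on a 1/x-weighted linear curve.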

Sequence of Voltage-gated inwardly rectifying potassium channel KCNH2 (Q12809 whole entry): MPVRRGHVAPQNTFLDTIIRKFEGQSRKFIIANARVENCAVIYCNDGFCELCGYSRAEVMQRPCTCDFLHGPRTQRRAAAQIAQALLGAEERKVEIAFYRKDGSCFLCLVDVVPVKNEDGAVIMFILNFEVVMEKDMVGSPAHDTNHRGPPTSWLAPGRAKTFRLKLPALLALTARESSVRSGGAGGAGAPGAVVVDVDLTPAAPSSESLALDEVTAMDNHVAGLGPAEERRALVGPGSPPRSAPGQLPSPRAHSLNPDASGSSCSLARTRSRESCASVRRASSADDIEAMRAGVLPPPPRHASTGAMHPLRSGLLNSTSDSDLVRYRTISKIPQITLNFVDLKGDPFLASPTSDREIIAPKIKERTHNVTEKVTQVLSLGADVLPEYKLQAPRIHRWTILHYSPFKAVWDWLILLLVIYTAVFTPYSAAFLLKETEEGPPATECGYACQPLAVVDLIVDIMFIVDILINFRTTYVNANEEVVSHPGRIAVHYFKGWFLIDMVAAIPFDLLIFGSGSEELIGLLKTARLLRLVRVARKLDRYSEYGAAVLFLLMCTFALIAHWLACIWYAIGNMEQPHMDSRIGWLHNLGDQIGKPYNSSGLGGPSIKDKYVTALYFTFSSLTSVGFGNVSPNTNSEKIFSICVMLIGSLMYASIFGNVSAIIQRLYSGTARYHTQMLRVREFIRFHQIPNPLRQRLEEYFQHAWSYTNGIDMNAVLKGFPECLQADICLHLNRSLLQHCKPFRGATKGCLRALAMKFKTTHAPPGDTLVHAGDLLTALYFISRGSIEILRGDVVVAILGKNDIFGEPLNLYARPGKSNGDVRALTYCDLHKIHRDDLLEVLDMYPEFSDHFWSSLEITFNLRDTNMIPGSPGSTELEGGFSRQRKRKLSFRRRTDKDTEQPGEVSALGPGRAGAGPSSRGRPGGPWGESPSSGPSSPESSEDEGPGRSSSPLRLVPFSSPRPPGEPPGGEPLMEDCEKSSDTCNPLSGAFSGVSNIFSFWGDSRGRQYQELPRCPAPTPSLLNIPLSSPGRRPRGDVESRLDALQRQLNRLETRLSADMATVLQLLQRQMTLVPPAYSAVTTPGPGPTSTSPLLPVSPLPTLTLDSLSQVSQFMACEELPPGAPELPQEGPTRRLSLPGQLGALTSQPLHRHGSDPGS
Sequence of Adenosine receptor A2a (Homo sapiens, UniProt P29274) (P29274 whole entry): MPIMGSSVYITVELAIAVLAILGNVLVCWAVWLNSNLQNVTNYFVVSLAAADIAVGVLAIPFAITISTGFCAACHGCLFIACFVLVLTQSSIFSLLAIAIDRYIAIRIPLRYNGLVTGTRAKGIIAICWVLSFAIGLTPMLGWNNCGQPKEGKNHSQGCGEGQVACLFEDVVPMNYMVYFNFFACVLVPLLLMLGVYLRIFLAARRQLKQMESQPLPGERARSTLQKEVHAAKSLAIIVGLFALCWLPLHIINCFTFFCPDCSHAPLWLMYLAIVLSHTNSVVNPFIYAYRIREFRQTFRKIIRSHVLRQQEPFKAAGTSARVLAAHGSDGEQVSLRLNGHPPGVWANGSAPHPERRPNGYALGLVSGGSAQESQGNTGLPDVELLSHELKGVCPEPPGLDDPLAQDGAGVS
Sequence of Adenosine receptor A2a (Rattus norvegicus, UniProt P30543) (P30543 whole entry): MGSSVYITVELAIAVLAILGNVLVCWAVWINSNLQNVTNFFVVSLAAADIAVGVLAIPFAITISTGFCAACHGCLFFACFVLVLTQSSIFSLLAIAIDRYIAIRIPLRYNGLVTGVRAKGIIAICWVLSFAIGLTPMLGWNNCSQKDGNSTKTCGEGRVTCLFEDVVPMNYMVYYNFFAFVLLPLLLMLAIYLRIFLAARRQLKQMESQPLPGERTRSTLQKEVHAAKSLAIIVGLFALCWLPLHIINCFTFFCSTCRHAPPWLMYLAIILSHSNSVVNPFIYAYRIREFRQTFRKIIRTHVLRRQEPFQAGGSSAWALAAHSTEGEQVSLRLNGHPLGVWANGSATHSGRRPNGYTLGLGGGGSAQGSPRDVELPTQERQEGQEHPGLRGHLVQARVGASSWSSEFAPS
Sequence of Cytochrome P450 3A4 (P08684 whole entry): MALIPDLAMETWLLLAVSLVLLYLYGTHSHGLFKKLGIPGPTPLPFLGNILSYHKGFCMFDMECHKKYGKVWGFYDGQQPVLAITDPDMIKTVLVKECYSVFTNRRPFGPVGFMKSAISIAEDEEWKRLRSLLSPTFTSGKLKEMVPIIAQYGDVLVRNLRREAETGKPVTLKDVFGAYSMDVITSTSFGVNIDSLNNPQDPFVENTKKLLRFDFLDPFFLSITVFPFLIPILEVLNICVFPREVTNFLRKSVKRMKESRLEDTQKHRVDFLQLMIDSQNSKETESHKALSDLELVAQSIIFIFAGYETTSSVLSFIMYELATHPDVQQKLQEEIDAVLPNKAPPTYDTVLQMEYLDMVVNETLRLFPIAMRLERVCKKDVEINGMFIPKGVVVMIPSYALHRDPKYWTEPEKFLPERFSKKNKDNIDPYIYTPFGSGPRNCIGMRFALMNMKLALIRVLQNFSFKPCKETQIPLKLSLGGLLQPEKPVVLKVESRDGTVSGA
Sequence of Cytochrome P450 2D6 (P10635 whole entry): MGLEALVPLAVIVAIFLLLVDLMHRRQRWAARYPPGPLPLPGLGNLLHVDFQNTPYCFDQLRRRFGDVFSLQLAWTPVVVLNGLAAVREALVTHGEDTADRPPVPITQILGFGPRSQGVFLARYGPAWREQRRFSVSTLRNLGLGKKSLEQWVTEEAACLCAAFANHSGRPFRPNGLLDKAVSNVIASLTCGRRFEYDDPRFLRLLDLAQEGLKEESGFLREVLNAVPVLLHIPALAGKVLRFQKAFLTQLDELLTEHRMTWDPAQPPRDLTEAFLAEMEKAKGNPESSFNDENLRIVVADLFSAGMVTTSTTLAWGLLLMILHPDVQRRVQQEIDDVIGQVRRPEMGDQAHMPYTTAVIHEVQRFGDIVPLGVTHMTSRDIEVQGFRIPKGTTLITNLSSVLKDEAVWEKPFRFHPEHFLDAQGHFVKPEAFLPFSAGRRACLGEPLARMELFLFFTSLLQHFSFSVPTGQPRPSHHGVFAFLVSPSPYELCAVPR

| Compound | Ki (Adenosine receptor A2a [1]) [nM] | Ratio Ki (Homo sapiens) | Ki (Adenosine receptor A1) [nM] | Ki (Adenosine receptor A2a [2]) [nM] | IC50 [3] [nM] | Inhibition (Cytochrome P450 3A4) | Inhibition (Cytochrome P450 2D6) | Activity (Rattus norvegicus) | concentration at 2 h [4] [ng/g] |
| --- | --- | --- | --- | --- | --- | --- | --- | --- | --- |
| Cc1cc(C)n(-c2cc(NC(=O)CN3CC[C@@H](N(C)C)C3)nc(-c3ccc(C)o3)n2)n1 | 4 | 66 | 262 |  |  |  |  |  |  |
| Cc1cc(C)n(-c2cc(NC(=O)CCN(C)C)nc(-c3ccc(C)o3)n2)n1 | 2.1 |  | 210 | 43 |  |  |  |  |  |
| Cc1cc(C)n(-c2cc(NC(=O)CN3CC[C@H](CN(C)C)C3)nc(-c3ccc(C)o3)n2)n1 | 11 |  | 550 | 34 |  |  |  |  |  |
| Cc1cc(C)n(-c2cc(NC(=O)CN3CCN(C)CC3)nc(-c3ccc(C)o3)n2)n1 |  | 71 |  | 131 | 950 | Not Active | Not Active |  |  |
| COC1CCN(CC(=O)Nc2cc(-n3nc(C)cc3C)nc(-c3ccc(C)o3)n2)CC1 | 15 | 81 | 1210 | 1600 |  |  |  |  |  |
| CCN1CCN(CC(=O)Nc2cc(-n3nc(C)cc3C)nc(-c3ccc(C)o3)n2)CC1 | 11 | 171 | 1880 | 270 |  |  |  |  |  |
| CCN[C@H]1CCN(CC(=O)Nc2cc(-n3nc(C)cc3C)nc(-c3ccc(C)o3)n2)C1 | 2.5 | 148 | 370 | 37 | 420 |  |  |  |  |
| Cc1cc(C)n(-c2cc(NC(=O)CCN3CC[C@H](N(C)C)C3)nc(-c3ccc(C)o3)n2)n1 | 2.4 | 263 | 630 | 41 | 2280 |  |  | Active | 250 |
| Cc1cc(C)n(-c2cc(NC(=O)CN3CCC[C@H](CN(C)C)C3)nc(-c3ccc(C)o3)n2)n1 | 10 | 89 | 890 | 87 |  |  |  |  |  |
| CCN(CC)[C@H]1CCN(CC(=O)Nc2cc(-n3nc(C)cc3C)nc(-c3ccc(C)o3)n2)C1 | 4.4 | 591 | 2600 | 155 |  |  |  |  |  |
| Cc1cc(C)n(-c2cc(NC(=O)CN3CCOCC3)nc(-c3ccc(C)o3)n2)n1 | 5.7 | 88 | 500 | 430 |  |  |  |  |  |
| CCN[C@@H]1CCN(CC(=O)Nc2cc(-n3nc(C)cc3C)nc(-c3ccc(C)o3)n2)C1 | 3.8 | 71 | 270 |  |  |  |  |  |  |
| Cc1cc(C)n(-c2cc(NC(=O)CC3CCN(C)CC3)nc(-c3ccc(C)o3)n2)n1 | 5.4 |  | 1020 | 103 |  |  |  |  |  |
| Cc1cc(C)n(-c2cc(NC(=O)CN3CCC(CN(C)C)CC3)nc(-c3ccc(C)o3)n2)n1 | 2.9 | 131 | 380 | 25 | 1670 |  |  |  |  |
| Cc1cc(C)n(-c2cc(NC(=O)CN3CC[C@H](OC(C)C)C3)nc(-c3ccc(C)o3)n2)n1 | 86 | 27 | 2300 |  |  |  |  |  |  |
| Cc1cc(C)n(-c2cc(NC(=O)CN3CCCC3)nc(-c3ccc(C)o3)n2)n1 | 8.6 | 40 | 347 |  |  |  |  |  |  |
| Cc1cc(C)n(-c2cc(NC(=O)CN3CCCOCC3)nc(-c3ccc(C)o3)n2)n1 | 6 | 105 | 630 | 230 |  |  |  |  |  |
| Cc1cc(C)n(-c2cc(NC(=O)CN3CCCN(C)CC3)nc(-c3ccc(C)o3)n2)n1 | 10 | 210 | 2100 | 46.7 | 285 |  |  |  |  |
| Cc1cc(C)n(-c2cc(NC(=O)CN3CCC[C@@H](CN(C)C)C3)nc(-c3ccc(C)o3)n2)n1 | 1.5 | 47 | 71 | 14 |  |  |  |  |  |
| Cc1cc(C)n(-c2cc(NC(=O)CN3CC[C@@H](CN(C)C)C3)nc(-c3ccc(C)o3)n2)n1 | 2.1 |  | 220 | 27.8 |  |  |  |  |  |
| CC(=O)N1CCN(CC(=O)Nc2cc(-n3nc(C)cc3C)nc(-c3ccc(C)o3)n2)CC1 | 3.6 | 150 | 540 | 170 |  |  |  |  |  |
| Cc1cc(C)n(-c2cc(NC(=O)CN3CC[C@H](N(C)C)C3)nc(-c3ccc(C)o3)n2)n1 | 3.7 | 254 | 940 | 160 | 600 |  |  | Active | 1900 |
